M1 antag – antagonists of rat M1 muscarinic receptor | Muscarinic acetylcholine receptor M1 (Rattus norvegicus), P08482 | CHO-M1 cells, Fluo-4 calcium, ACh EC80 antagonist mode; stronger effect = lower value | B-score at 10 µM | actives 3.4% (n = 64,000) | AID 628, 2007;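 active = calcium fluorescence response, raw or row-and-column corrected B-score, differing from the plate sample mean either way at a set confidence level, mostly lower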
S1P3 ag – human S1P3 receptor agonists, primary screen, cell-based, primary and confirmation, NFAT-BLA reporter; Sphingosine 1-phosphate receptor 3 (Homo sapiens), Q99500; S1P3 NFAT-BLA reporter cells, agonism, FRET ratio; relative to 1 µM S1P, basal subtracted; activation, % at 4.5 µM; actives 0.1% (n = 60,000); AID 373, 2006;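 active = activation above the screen-wide mean plus 3 SD, cut at about 4.5% in these data, passing the limit was not always enough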
Target sequence (Q99500 whole entry, looked up): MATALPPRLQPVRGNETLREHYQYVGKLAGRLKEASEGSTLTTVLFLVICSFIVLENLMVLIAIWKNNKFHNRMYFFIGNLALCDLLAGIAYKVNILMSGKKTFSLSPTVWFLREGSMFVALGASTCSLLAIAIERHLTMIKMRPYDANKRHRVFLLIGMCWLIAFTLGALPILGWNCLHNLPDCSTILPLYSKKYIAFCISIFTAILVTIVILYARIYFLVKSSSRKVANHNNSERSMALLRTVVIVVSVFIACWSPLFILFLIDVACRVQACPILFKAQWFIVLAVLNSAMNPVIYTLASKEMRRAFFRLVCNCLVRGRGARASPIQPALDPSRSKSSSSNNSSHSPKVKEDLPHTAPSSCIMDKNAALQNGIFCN
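Assay system: stable CHO line with human S1P3, Gα16, NFAT-BLA reporter; Detection: FRET β-lactamase substrate fluorescence, excitation 405 nm, 460/535 nm emission ratio, background-subtracted; Read-out: percent activation versus median 1 µM S1P response, basal-subtracted, per plate; Incubation: cells plated overnight, compound 4 h 37 °C, substrate 2 h RT.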
D1 mod – D1 CRE-luciferase signal change, two-sided – cell-based, HEK293 D1, dopamine EC30, D1 allosteric modulator project, primary screen. dopamine EC30 potentiation; actives deviate in either direction. B-score at 10 µM. actives 5.9% (n = 58,000). AID 641, 2007;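 active = luminescence count or its row- and column-corrected plate score outside the 99.7% band of the plate's sample wells, on either side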
M1 ag – M1 muscarinic receptor agonists, primary screen, CHO-M1 cells, Fluo-4 calcium, agonist mode. Muscarinic acetylcholine receptor M1. Fluo-4 calcium fluorescence; stronger effect = higher value. B-score at 10 µM. actives 3% (n = 64,000);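 active = fluorescence rise, raw or as B-score row- and column-corrected plate score, outside the 99.7% band of its plate's samples, either direction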
S1P1 ag pot – S1P1 agonists and agonism potentiators, primary screen, cell-based, primary and confirmation screens, CRE-bla reporter | activation, % at 9.5 µM | actives 0.57% (n = 56,000) | AID 449, 2006 | S1P1 CRE-bla cells, forskolin, beta-lactamase FRET, potentiator mode; S1P1 agonist co-added at EC20, 2 nM; 100% = saturating reference agonist, 0% = basal;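 active = activation above a cutoff set at the mean activation of all tested compounds plus 3 SD, cut at about 54% in these data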;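 note: forskolin at 4 µM as EC80 and the EC20 agonist is SEW2871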
D1 PAM confirm – D1 receptor positive allosteric modulators, retest, confirmation, cell-based, HEK293 D1, CRE-luciferase, duplicate; shares compounds with D1 mod; dopamine EC30 potentiation; stronger effect = higher value; luminescence at 10 µM; actives 88% (n = 2,200);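 active = luminescence in either of two replicates above the same-plate mean plus 3 SD of the low-dose dopamine control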
D1 no dopamine – D1 receptor agonism without dopamine, confirmation, mechanism study for D1 allosteric modulator project, cell-based, HEK293 D1, CRE-luciferase, secondary assay 1 | shares compounds with D1 mod | luminescence, no dopamine; stronger effect = higher value | luminescence at 10 µM | actives 0.8% (n = 1,900) | AID 646, 2007; in the data active = luminescence above about 3900
Isoprot counter – alters isoproterenol CRE-luciferase response in HEK293 cells; shares compounds with D1 mod; HEK293 D1 CRE-luciferase, isoproterenol EC30 counter-screen; calls only at 10 µM; actives 63% (n = 2,200); AID 647;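 active = luminescence in either replicate above plate mean of wells with a partly effective reference agonist dose plus 3 SD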;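 note: isoproterenol raises cAMP through native beta-adrenoceptor Gs so signal bypasses D1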
A number is an active result; 0 = inactive; - = no result given; + = active, no number. Hits are enriched below; roughly 11% of the tested compounds scored in any of these assays.

SMILES	M1 antag	S1P3 ag	D1 mod	M1 ag	S1P1 ag pot	D1 PAM confirm	D1 no dopamine	Isoprot counter
COc1cc(C(=O)Nc2nc3ccc(S(=O)(=O)N4CCOCC4)cc3s2)cc(OC)c1OC	0	0	0	0	-	-	-	-
N#Cc1c2n(c3c(=O)n(Cc4ccccc4Cl)cnc13)CCCC2	0	0	3.4	0	0	9264	0	+
Cc1cc(C)n2nc(SCC(=O)NCc3ccco3)nc2n1	0	-	0	0	-	-	-	-
CCn1c(CSc2nnc(C)n2-c2ccccc2)nc2cc(S(=O)(=O)N(C)C)ccc21	0	0	1.8	0	0	0	0	0
CCOc1ccc(Cl)cc1S(=O)(=O)N1CCCC1	0	0	0	0	0	-	-	-
CC1CCCCN1c1nc(-c2ccncc2)nc2ccccc12 (stereo not given)	0	0	12.7	0	0	8444	0	+
C=CCNc1sc(C(=O)C2CC2)c(N)c1C#N	0	0	18.8	0	0	26736	0	+
COc1ccc(C2CNC(=O)C2)cc1OC1CCCC1 (stereo not given)	0	0	44.7	0	0	20880	-	+
O=C(NC1CCCCCC1)c1cc2n(n1)C(C(F)(F)F)CC(c1ccco1)N2 (stereo not given)	0	0	0	0	0	-	-	-
Cc1ccc(Nc2nc(N)nc(CC#N)n2)cc1	0	0	6.6	0	0	14616	-	+
COc1ccc(-c2nn3c(-c4ccccc4)nnc3s2)cc1	0	0	5.45	0	0	11796	0	+
Cn1c(C(=O)NCCCN2CCOCC2)cc2c(=O)n(C)c3ccccc3c21	0	0	0	0	0	-	-	-
CC1CCN(CC(=O)N2c3ccccc3CCc3ccccc32)CC1	-	0	0	-	0	-	-	-
COc1cc(C(=O)Nc2cc(C)ccn2)cc(OC)c1OC	0	0	0	0	0	-	-	-
CCC(C(=O)Nc1cc(C)nn1-c1nc(C)cc(C)n1)c1ccccc1 (stereo not given)	0	0	9.86	0	0	12296	-	+
COC(=O)c1c(NC(=O)CN2CCCC(C)C2)c2c(C)cccc2n1C (stereo not given)	0	0	0	0	0	-	-	-
Nc1ccc2[nH]ncc2c1	0	0	0	0	0	-	-	-
CS(=O)(=O)NCCC1=CCCCC1	0	0	0	0	-	-	-	-
Clc1ccc(C2=Nn3c(nnc3-c3n[nH]c4c3CCC4)SC2)cc1Cl	0	0	9.4	0	0	6068	0	+
COc1ccc(-c2noc(CCC(=O)NCCCN3CCC(C)CC3)n2)cc1	0	-	0	0	-	-	-	-
CC(=O)OC(Cn1ccnc1)c1ccccc1 (stereo not given)	0	0	0	0	0	-	-	-
CCOC(=O)c1cc(-c2ccccc2)sc1N	0	0	12.3	0	-	19816	0	+
CC1CCCC(NC(=O)CCn2c(=O)oc3ccccc32)C1C (stereo not given)	0	0	0	0	0	-	-	-
COc1ccc(S(=O)(=O)NCc2ccco2)c2ccccc12	0	0	0	0	0	-	-	-
COc1cc(S(=O)(=O)NCc2ccccc2)ccc1F	0	0	0	0	0	-	-	-
SMILES	M1 antag	S1P3 ag	D1 mod	M1 ag	S1P1 ag pot	D1 PAM confirm	D1 no dopamine	Isoprot counter
Cc1ccc(-c2cc(-c3ccc4c(c3)OCO4)c(C#N)c(N)n2)o1	0	0	5.9	0	0	8720	0	0
O=C(O)c1ccc2c(c1)C(=O)N(c1cc(C(=O)O)ccc1Br)C2=O	-	0	0	-	0	-	-	-
COc1ccc(Cc2nn3c(-c4ccccc4Br)nnc3s2)cc1	0	0	5.38	0	0	8536	0	+
Cc1ccc(-c2cc(-c3ccc(C)o3)nc(N)c2C#N)cc1	0	0	7.3	0	0	8668	0	0
O=C(Nc1ccc2c(c1)OCCO2)C1CCCN(S(=O)(=O)c2cccnc2)C1 (stereo not given)	0	0	0	0	0	-	-	-
COC(=O)c1cc(CSc2nnc(NC3CCCCC3)s2)oc1C	0	0	9.99	0	0	10504	0	+
CC1(C)CC(C#N)(N2CCOCC2)CCO1 (stereo not given)	0	0	0	0	0	-	-	-
CCOc1ccc(NC(=O)CN2CCN(CC(=O)Nc3ccc(F)cc3)CC2)cc1	0	0	0	0	0	-	-	-
O=C(Cn1cnc2c(nnn2Cc2ccccc2F)c1=O)NCc1ccco1	0	0	0	0	0	-	-	-
CCCCCSc1nnc2c(n1)OC(c1cccn1C)N(C(C)=O)c1ccccc1-2 (stereo not given)	0	0	2.69	0	0	0	0	0
CCN(CC)S(=O)(=O)c1cccc(-c2nnc(SCCOc3ccccc3)o2)c1	0	0	14	0	0	0	0	0
N#Cc1c(N)nc(-c2ccccc2)nc1-c1ccccc1	0	0	18	0	0	18844	0	0
C=CCNc1sc(C(=O)C(C)(C)C)c(N)c1C#N	0	0	9.31	0	0	21312	0	0
COc1ccc(N2CCN(S(=O)(=O)c3cccs3)CC2)cc1	0	0	5	0	-	9608	0	0
Cc1cnn(-c2nc(-c3cccs3)cc(C(F)(F)F)n2)c1	-	0	15.1	-	0	14404	-	+
CCOC(=O)C(NC(=O)N1CCCCC1)(c1ccccc1)C(F)(F)F (stereo not given)	0	0	0	0	0	-	-	-
CCOC(=O)c1[nH]c2ccc(F)cc2c1NC(=O)CN1CCc2cc(OC)c(OC)cc2C1	0	0	1.72	0	0	9280	0	+
COc1cc(C2C(C#N)=C(N)Oc3cc(O)ccc32)cc2c1OCO2 (stereo not given)	0	0	4.1	0	0	11740	0	+
N/C(CCN1CCCCC1)=N/O	0	0	0	0	0	-	-	-
O=C(CN1C(=O)C2(OCCO2)c2ccccc21)c1ccc(Br)cc1	0	-	0	0	-	-	-	-
CCOC(=O)c1c(N)nn(C(=O)C(C)(C)C)c1-c1ccccc1	0	0	0	0	0	-	-	-
O=c1cc(CN2CCN(c3ccccc3)CC2)c2c(ccc3ccccc32)o1	0	0	0	0	0	-	-	-
O=C(Nc1ccc(N2CCN(C(=O)c3ccco3)CC2)c(Cl)c1)c1cc2ccccc2o1	-	0	0	-	-	-	-	-
CC(=O)c1ccc(OC(C)C)c(CN2CCCCC2)c1	0	0	0	0	0	-	-	-

From PubChem
